In ChEMBL document CHEMBL3808358, “Rational Design of Small Peptides for Optimal Inhibition of Cyclooxygenase-2: Development of a Highly Effective Anti-Inflammatory Agent” (J Med Chem, 2016):
Activity calls are given as the source filed them. The rule behind the calls is not given here. Residues, ends and D or L forms follow the SMILES beside them. *: point of attachment. Cbz = O=C(OCc1ccccc1)*

What was measured:
Mus musculus [1] = experiment: Analgesic activity in Swiss albino mouse assessed as reduction in capsaicin-induced paw licking at 10 mg/kg, ip dosed 30 mins before capsaicin injection measured for 10 mins; type: functional, organism-based
Outline: (§1)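 Swiss albino mice of either sex (25-35 g), kept at 22 ± 2 °C on a 12 h light/dark cycle with free food and water. 5 animals per group. Capsaicin (1.6 μg in 20 μL) is injected into the plantar surface of the hind paw. Pain is scored as the number of paw lickings over 10 min.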

[2] = target: Prostaglandin G/H synthase 1 (Homo sapiens) (UniProt P23219); experiment: Inhibition of COX1 in healthy human whole blood assessed as calcium ionophore A23187-stimulated TXB2 level at 1 uM preincubated for 60 mins followed by A23187 addition measured after 30 mins by ELISA; type: tissue-based
Outline: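 Fresh venous blood from a healthy volunteer is collected in EDTA. 1 mL samples receive compound, indomethacin or DMSO vehicle (final 1 μM). After 60 min, A23187 is added (final 50 μM). After 30 min, samples are centrifuged at 4 °C and TxB2 in plasma is measured by ELISA, read at 420 nm. Samples are run in duplicate.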

Mus musculus [3] = experiment: Antiinflammatory activity in Swiss albino mouse assessed as reduction in carrageenan-induced paw edema at 10 mg/kg, ip dosed 30 mins before carrageenan injection measured up to 300 mins by vernier calliper method relative to control; type: functional, organism-based
Mus musculus [4] = experiment: Analgesic activity in Swiss albino mouse assessed as reduction in formalin-induced paw flinches in inflammatory phase at 5 mg/kg, ip dosed 30 mins before formalin injection measured after 15 to 30 mins; type: functional, organism-based
Outline: (§2)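 Swiss albino mice of either sex (25-35 g). 20 μL of 2% formalin is injected into the plantar surface of the right hind paw 30 min after treatment. Hind paw flinches are counted for the neurogenic phase (0-5 min) and the inflammatory phase (15-30 min). Results are given as mean ± SEM.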

Mus musculus [5] = experiment: Analgesic activity in Swiss albino mouse assessed as reduction in formalin-induced paw flinches in neurogenic phase at 5 mg/kg, ip dosed 30 mins before formalin injection measured up to 5 mins; type: functional, organism-based; outline: as §2
[6] = target: T1, Prostaglandin G/H synthase 2 (Homo sapiens, UniProt P35354); experiment: Inhibition of human recombinant COX2 assessed as reduction in PGH2-derived PGF2alpha using arachidonic acid as substrate preincubated for 10 mins followed by substrate addition measured after 2 mins by enzyme immunoassay
T1 sequence (P35354 whole entry): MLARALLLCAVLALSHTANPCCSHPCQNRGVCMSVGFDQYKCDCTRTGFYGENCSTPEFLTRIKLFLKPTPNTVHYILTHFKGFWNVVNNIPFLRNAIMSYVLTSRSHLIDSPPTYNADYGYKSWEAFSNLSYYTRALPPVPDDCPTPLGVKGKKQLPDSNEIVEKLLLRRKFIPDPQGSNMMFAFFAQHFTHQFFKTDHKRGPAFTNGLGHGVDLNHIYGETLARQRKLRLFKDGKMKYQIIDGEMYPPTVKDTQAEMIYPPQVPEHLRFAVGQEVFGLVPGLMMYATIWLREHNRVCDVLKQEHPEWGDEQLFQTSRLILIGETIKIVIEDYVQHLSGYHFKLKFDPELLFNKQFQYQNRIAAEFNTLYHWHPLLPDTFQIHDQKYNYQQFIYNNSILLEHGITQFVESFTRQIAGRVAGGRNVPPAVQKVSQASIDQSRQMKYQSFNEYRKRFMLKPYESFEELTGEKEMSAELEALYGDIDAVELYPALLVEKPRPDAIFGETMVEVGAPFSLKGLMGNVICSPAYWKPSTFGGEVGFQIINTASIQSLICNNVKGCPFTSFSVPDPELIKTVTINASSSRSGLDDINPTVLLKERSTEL

[7] = target: T2, Prostaglandin G/H synthase 1 (Ovis aries, UniProt P05979); experiment: Inhibition of ovine COX1 assessed as reduction in PGH2-derived PGF2alpha using arachidonic acid as substrate preincubated for 10 mins followed by substrate addition measured after 2 mins by enzyme immunoassay
T2 sequence (P05979 whole entry): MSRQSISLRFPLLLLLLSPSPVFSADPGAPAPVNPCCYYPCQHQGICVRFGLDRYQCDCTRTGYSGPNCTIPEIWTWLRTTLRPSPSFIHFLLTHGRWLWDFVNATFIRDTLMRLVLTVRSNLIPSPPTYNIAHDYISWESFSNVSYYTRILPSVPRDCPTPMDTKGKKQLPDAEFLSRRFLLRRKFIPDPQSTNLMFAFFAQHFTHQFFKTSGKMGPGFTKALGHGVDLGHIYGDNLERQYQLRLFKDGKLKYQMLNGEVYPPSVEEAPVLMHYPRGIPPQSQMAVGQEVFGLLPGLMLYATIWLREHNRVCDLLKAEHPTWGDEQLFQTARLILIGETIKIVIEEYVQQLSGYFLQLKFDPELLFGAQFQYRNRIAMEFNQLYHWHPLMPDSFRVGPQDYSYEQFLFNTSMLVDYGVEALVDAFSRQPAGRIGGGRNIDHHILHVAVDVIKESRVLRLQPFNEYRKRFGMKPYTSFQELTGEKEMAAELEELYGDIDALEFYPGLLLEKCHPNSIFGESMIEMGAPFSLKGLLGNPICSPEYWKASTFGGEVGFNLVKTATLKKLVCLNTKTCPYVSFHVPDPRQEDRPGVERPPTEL
Outline: (§3)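 Ovine COX-1 and human recombinant COX-2 with heme are preincubated with inhibitor for 10 min at 37 °C. Arachidonic acid is then added for 2 min at 37 °C. Prostaglandins are quantified by competitive AChE-tracer EIA, read at 420 nm. Four concentrations (10^-5 to 10^-8 M) are tested in triplicate. IC50 is taken from the dose-response curve of the mean % inhibition.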

[8] = Selectivity index, ratio of IC50 for ovine COX1 to IC50 for human recombinant COX2; outline: as §3
Mus musculus [9] = experiment: Analgesic activity in Swiss albino mouse assessed as reduction in capsaicin-induced paw licking at 5 to 10 mg/kg, ip dosed 30 mins before capsaicin injection measured for 10 mins; type: functional, organism-based; outline: as §1

Sequence of Prostaglandin G/H synthase 1 (Homo sapiens) (P23219 whole entry): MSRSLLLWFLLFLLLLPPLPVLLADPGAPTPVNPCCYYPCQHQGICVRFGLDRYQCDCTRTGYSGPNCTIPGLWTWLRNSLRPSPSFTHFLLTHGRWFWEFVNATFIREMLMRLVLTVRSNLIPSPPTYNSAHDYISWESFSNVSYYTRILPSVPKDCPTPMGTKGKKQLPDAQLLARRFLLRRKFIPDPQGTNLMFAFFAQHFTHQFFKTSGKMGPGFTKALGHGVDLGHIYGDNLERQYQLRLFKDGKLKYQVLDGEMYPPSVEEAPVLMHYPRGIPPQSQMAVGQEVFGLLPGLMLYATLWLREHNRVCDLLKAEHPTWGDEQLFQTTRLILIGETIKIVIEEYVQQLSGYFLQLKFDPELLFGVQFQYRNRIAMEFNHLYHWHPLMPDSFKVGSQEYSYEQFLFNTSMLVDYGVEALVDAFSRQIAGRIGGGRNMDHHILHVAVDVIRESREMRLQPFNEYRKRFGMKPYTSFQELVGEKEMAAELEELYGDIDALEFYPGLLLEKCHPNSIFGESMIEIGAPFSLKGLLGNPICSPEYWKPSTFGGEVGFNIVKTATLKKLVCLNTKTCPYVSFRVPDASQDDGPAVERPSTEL

Compound	IC50 [6] [µM]	IC50 [7] [µM]	Ratio IC50 [8]	also measured
COc1ccc2c(c1)c(CC(=O)O)c(C)n2C(=O)c1ccc(Cl)cc1				Activity (Mus musculus [1]): Active; Activity [2]: 2.7 ng/mL
O=C(O)Cc1ccccc1Nc1c(Cl)cccc1Cl				Activity (Mus musculus [3]): Active; Activity (Mus musculus [4]): Active; Activity (Mus musculus [5]): inactive
CC(C)C[C@H](NC(=O)[C@@H](NC(=O)[C@H](C)NC(=O)CNC(=O)OCc1ccccc1)C(C)C)C(=O)O (Cbz-GAVL-OH)	8	> 10		
COC(=O)[C@H](CC(C)C)NC(=O)[C@@H](NC(=O)[C@H](C)NC(=O)CNC(=O)OCc1ccccc1)C(C)C (Cbz-GAVL-OMe)	22	> 10		
CC(C)C[C@H](NC(=O)[C@H](Cc1ccccc1)NC(=O)CNC(=O)CNC(=O)OCc1ccccc1)C(=O)O (Cbz-GGFL-OH)	0.5	3	6	
COC(=O)[C@H](CC(C)C)NC(=O)[C@H](Cc1ccccc1)NC(=O)CNC(=O)CNC(=O)OCc1ccccc1 (Cbz-GGFL-OMe)	20	> 10		
CC(C)C[C@H](NC(=O)[C@H](C)NC(=O)[C@@H](NC(=O)CNC(=O)OCc1ccccc1)C(C)C)C(=O)O (Cbz-GVAL-OH)	0.3	3	10	
COC(=O)[C@H](CC(C)C)NC(=O)[C@H](C)NC(=O)[C@@H](NC(=O)CNC(=O)OCc1ccccc1)C(C)C (Cbz-GVAL-OMe)	19	> 10		
CC(C)[C@H](NC(=O)[C@H](C)NC(=O)CNC(=O)OCc1ccccc1)C(=O)O (Cbz-Gly-Ala-Val-OH)	3	> 10	> 3	
COC(=O)[C@@H](NC(=O)[C@H](C)NC(=O)CNC(=O)OCc1ccccc1)C(C)C (Cbz-Gly-Ala-Val-OMe)	0.1	8	80	Activity (Mus musculus [9]): Active
O=C(O)CNC(=O)CNC(=O)OCc1ccccc1 (Cbz-Gly-Gly-OH)		> 10		
COC(=O)CNC(=O)CNC(=O)OCc1ccccc1 (Cbz-Gly-Gly-OMe)	1	> 10	> 10	
CC(C)C[C@H](NC(=O)CNC(=O)[C@@H](NC(=O)OCc1ccccc1)C(C)C)C(=O)N[C@@H](C)C(=O)O (Cbz-VGLA-OH)	0.05	0.3	6	
COC(=O)[C@H](C)NC(=O)[C@H](CC(C)C)NC(=O)CNC(=O)[C@@H](NC(=O)OCc1ccccc1)C(C)C (Cbz-VGLA-OMe)	0.08	> 10	> 125	Activity (Mus musculus [9]): Active
CC(C)C[C@H](NC(=O)CNC(=O)[C@@H](NC(=O)OCc1ccccc1)C(C)C)C(=O)O (Cbz-Val-Gly-Leu-OH)	28	> 10		
COC(=O)[C@H](CC(C)C)NC(=O)CNC(=O)[C@@H](NC(=O)OCc1ccccc1)C(C)C (Cbz-Val-Gly-Leu-OMe)	56	> 10		
CC(C)[C@H](NC(=O)OCc1ccccc1)C(=O)NCC(=O)O (Cbz-Val-Gly-OH)	55	> 10		
COC(=O)CNC(=O)[C@@H](NC(=O)OCc1ccccc1)C(C)C (Cbz-Val-Gly-OMe)	75	> 10		
CC(C)C[C@H](NC(=O)[C@H](Cc1ccccc1)NC(=O)CNC(=O)CN)C(=O)O (H-GGFL-OH)	0.4	> 10	> 25	
CC(C)[C@H](NC(=O)[C@H](C)NC(=O)CN)C(=O)O (H-Gly-Ala-Val-OH)	0.2	9	45	
COC(=O)[C@@H](NC(=O)[C@H](C)NC(=O)CN)C(C)C (H-Gly-Ala-Val-OMe)	10	> 10	> 1	
COC(=O)[C@H](CC(C)C)NC(=O)CNC(=O)[C@@H](N)C(C)C (H-Val-Gly-Leu-OMe)	10	> 10		
